Measured values taken from ChEMBL document CHEMBL1155309, “Synthesis of 3,6-disubstituted 7H-1,2,4-triazolo[3,4-b]-1,3,4-thiadiazines as novel analgesic/anti-inflammatory compounds” (Eur J Med Chem, 2009).

Tests used:
Mus musculus [1] = assay: Antiinflammatory activity in BALB/c mouse assessed as inhibition of carrageenan-induced paw edema at 200 mg/kg, po after 360 mins; type: functional; conditions: 6 h
Method in brief: (§1)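 Oral dosing in 0.5% CMC/water suspension, vehicle for controls. 1 h later, carrageenan (0.5 mg/25 µl saline) injected subplantar into right hind paw, 25 µl saline into left. Right–left footpad thickness measured by dial callipers every 90 min for 6 h. % inhibition = [(n − n′)/n]×100 versus control. Groups of 3 (100 mg/kg screen) or 4–5 mice.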

Mus musculus [2] = assay: Analgesic activity in BALB/c mouse assessed as decrease in acetic acid-induced writhing at 100 mg/kg, po administered 1 hr prior to acetic acid challenge by Koster's test; type: functional
Method in brief: (§2)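 Test samples suspended in distilled water/0.5% CMC given orally; vehicle to controls. 1 h later, 3% (w/v) acetic acid i.p. (0.1 ml/10 g). Starting 5 min after injection, writhings counted for 10 min. Result expressed as % change from writhing controls. Groups of 4 mice (preliminary 100 mg/kg) or 4–5 mice (50/200 mg/kg). Two-tailed Student's t test.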

Mus musculus [3] = assay: Analgesic activity in BALB/c mouse assessed as decrease in acetic acid-induced writhing at 50 mg/kg, po administered 1 hr prior to acetic acid challenge by Koster's test; type: functional; method in brief: as §2
Mus musculus [4] = assay: Analgesic activity in BALB/c mouse assessed as decrease in acetic acid-induced writhing at 200 mg/kg, po administered 1 hr prior to acetic acid challenge by Koster's test; type: functional; method in brief: as §2
Mus musculus [5] = assay: Antioxidant activity in BALB/c mouse assessed as TBARS level per gram of wet weight of tissue at 200 mg/kg, po; type: functional; parameters: unit: nmol/g
Method in brief: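 Mice dosed orally at 200 mg/kg were killed under ether 8 h after the writhing test and stomachs removed. Tissue extract supernatant obtained by centrifugation (1000×g 10 min, then 2000×g 30 min, 4 °C). Heated with TBA in boiling water for 60 min, TCA added, absorbance read at 532 nm against blank tissue. Calibrated with 1,1,3,3-tetraethoxypropane; reported as nmol TBARS/g wet tissue.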

Mus musculus [6] = assay: Acute toxicity in BALB/c mouse assessed as diarrhea and depression at 50 to 200 mg/kg, po after 72 hrs; type: organism-based; parameters: dose 50-200 mg/kg, route oral; conditions: in vivo
Mus musculus [7] = assay: Antiinflammatory activity in BALB/c mouse assessed as inhibition of carrageenan-induced paw edema at 100 mg/kg, po after 180 mins; conditions: 3 h
Mus musculus [8] = assay: Antiinflammatory activity in BALB/c mouse assessed as inhibition of carrageenan-induced paw edema at 200 mg/kg, po after 270 mins; conditions: 4.5 h
Mus musculus [9] = assay: Gastrointestinal toxicity in BALB/c mouse assessed as acute ulcerogenic risk at 200 mg/kg, po; type: organism-based; parameters: dose 200 mg/kg, route oral; conditions: in vivo
Method in brief: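 Mice, fasted overnight with free water, received 200 mg/kg orally as a suspension in distilled water with 0.5% carboxymethyl cellulose, in groups of 4–5. They were first used in the acetic acid writhing test. Eight hours after that test they were killed under deep ether anaesthesia, and their stomachs were removed and scored for ulcers. Acetylsalicylic acid 200 mg/kg was the reference.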

Mus musculus [10] = assay: Antiinflammatory activity in BALB/c mouse assessed as inhibition of carrageenan-induced paw edema at 100 mg/kg, po after 90 mins; type: functional; conditions: 1.5 h; method in brief: as §1
Mus musculus [11] = assay: Antiinflammatory activity in BALB/c mouse assessed as inhibition of carrageenan-induced paw edema at 100 mg/kg, po after 270 mins; type: functional; conditions: 4.5 h; method in brief: as §1
Mus musculus [12] = assay: Antiinflammatory activity in BALB/c mouse assessed as inhibition of carrageenan-induced paw edema at 200 mg/kg, po after 90 mins; type: functional; conditions: 1.5 h; method in brief: as §1
Mus musculus [13] = assay: Antiinflammatory activity in BALB/c mouse assessed as inhibition of carrageenan-induced paw edema at 200 mg/kg, po after 270 mins; type: functional; conditions: 4.5 h; method in brief: as §1
Mus musculus [14] = assay: Antiinflammatory activity in BALB/c mouse assessed as inhibition of carrageenan-induced paw edema at 100 mg/kg, po after 180 mins; type: functional; conditions: 3 h; method in brief: as §1
Mus musculus [15] = assay: Antiinflammatory activity in BALB/c mouse assessed as inhibition of carrageenan-induced paw edema at 50 mg/kg, po after 90 mins; type: functional; conditions: 1.5 h; method in brief: as §1
Mus musculus [16] = assay: Antiinflammatory activity in BALB/c mouse assessed as inhibition of carrageenan-induced paw edema at 50 mg/kg, po after 360 mins; type: functional; conditions: 6 h; method in brief: as §1
Mus musculus [17] = assay: Antiinflammatory activity in BALB/c mouse assessed as inhibition of carrageenan-induced paw edema at 100 mg/kg, po after 360 mins; type: functional; conditions: 6 h; method in brief: as §1

Structure (SMILES) | inhibition in vivo at 200 mg/kg (Mus musculus [1]) | inhibition in vivo at 100 mg/kg (Mus musculus [2]) | inhibition in vivo at 50 mg/kg (Mus musculus [3]) | inhibition in vivo at 200 mg/kg (Mus musculus [4]) | Activity (Mus musculus [5]) | Activity (Mus musculus [6]) | inhibition in vivo at 100 mg/kg (Mus musculus [7]) | inhibition in vivo at 200 mg/kg (Mus musculus [8]) | Activity (Mus musculus [9]) | inhibition in vivo at 100 mg/kg (Mus musculus [10]) | inhibition in vivo at 100 mg/kg (Mus musculus [11]) | inhibition in vivo at 200 mg/kg (Mus musculus [12]) | inhibition in vivo at 200 mg/kg (Mus musculus [13]) | inhibition in vivo at 100 mg/kg (Mus musculus [14]) | inhibition in vivo at 50 mg/kg (Mus musculus [15]) | inhibition in vivo at 50 mg/kg (Mus musculus [16]) | inhibition in vivo at 100 mg/kg (Mus musculus [17])
COc1ccc(Cc2nnc3n2N=C(c2ccc(F)cc2)CS3)cc1 | 41.7% | 26.3% | 20.5% | 31.5% | 95.4 nmol | Non-toxic | 34.3% | 53.6% |  |  |  |  |  |  |  |  | 
COc1ccc(Cc2n[nH]c(=S)n2N)cc1 | 33.3% | 30.2% | 23.4% | 46.7% | 93 nmol | Non-toxic |  | 32.2% | Non-toxic |  |  |  |  |  |  |  | 
COc1cc(CCc2nnc3n2N=C(c2ccc(Cl)cc2)CS3)cc(OC)c1OC | 25% | 50.2% | 28.5% | 54.8% | 101.9 nmol | Non-toxic | 36.9% | 39.1% |  | 29.3% | 34.3% |  |  |  |  |  | 
COc1cc(CCc2nnc3n2N=C(c2ccccc2)CS3)cc(OC)c1OC | 29.2% | 17.1% | 32.4% | 27.5% | 100.3 nmol | Non-toxic | 38.5% | 46.4% |  | 31.7% |  |  |  |  |  |  | 
COc1ccc(Cc2nnc3n2N=C(c2ccccc2)CS3)cc1 |  | 39.5% | 14.3% | 46.4% | 112.3 nmol | Non-toxic |  |  |  |  |  |  |  |  |  |  | 
COc1cc(Cc2nnc3n2N=C(c2ccc(F)cc2)CS3)cc(OC)c1OC | 25% | 35% | 22.1% | 52.2% | 107.6 nmol | Non-toxic | 26.8% | 24.9% |  |  |  |  |  |  |  |  | 
COc1cc(Cc2nnc3n2N=C(c2ccccc2)CS3)cc(OC)c1OC | 33.3% | 53% | 32.4% | 58.4% | 92.2 nmol | Non-toxic | 34.9% | 32.2% | Non-toxic | 24% | 23.6% |  |  |  |  |  | 
COc1cc(CCc2n[nH]c(=S)n2N)cc(OC)c1OC | 41.7% | 52.4% | 23.1% | 54.2% | 104.3 nmol | Non-toxic |  |  |  |  |  | 39.3% | 20.4% |  |  |  | 
COc1cc(Cc2nnc3n2N=C(c2ccc(Cl)cc2)CS3)cc(OC)c1OC | 25% | 32.6% | 13.5% | 23.4% | 101.1 nmol | Non-toxic |  | 41% |  |  |  |  |  |  |  |  | 
COc1ccc(CCc2nnc3n2N=C(c2ccc(F)cc2)CS3)cc1 | 27.1% | 29.2% | 25% | 37% | 103.5 nmol | Non-toxic | 33.7% | 34% |  | 26% |  |  |  |  |  |  | 
COc1ccc(CCc2nnc3n2N=C(c2ccccc2)CS3)cc1 | 37.5% | 42.8% | 6.4% | 44.2% | 110.8 nmol | Non-toxic |  | 50% |  |  |  |  |  |  |  |  | 
COc1ccc(CCc2nnc3n2N=C(c2ccc(Cl)cc2)CS3)cc1 | 50% | 71.5% | 20.2% | 62.4% | 108.4 nmol | Non-toxic | 29.4% |  |  |  |  |  | 20.4% |  |  |  | 
COc1cc(Cc2n[nH]c(=S)n2N)cc(OC)c1OC | 21.2% | 85.8% | 21.6% | 61% | 96.2 nmol | Non-toxic |  |  |  |  |  |  | 49.2% | 30% | 32.3% | 24.9% | 
COc1ccc2c(c1)c(CC(=O)O)c(C)n2C(=O)c1ccc(Cl)cc1 [INDOMETHACIN] |  |  |  |  |  |  | 43.1% |  |  | 41.9% |  |  |  |  |  |  | 
COc1ccc(CCc2n[nH]c(=S)n2N)cc1 | 37.5% | 56.6% | 9.5% | 56.1% | 105.9 nmol | Non-toxic |  | 33.9% | Non-toxic |  |  |  |  |  |  |  | 
COc1ccc(Cc2nnc3n2N=C(c2ccc(Cl)cc2)CS3)cc1 | 38.9% | 33% | 9.9% | 39% | 97.9 nmol | Non-toxic |  | 25% | Non-toxic |  |  |  |  |  |  |  | 
CC(=O)Oc1ccccc1C(=O)O [ASPIRIN] |  |  |  | 54.4% | 118.2 nmol |  |  |  |  |  |  |  |  |  |  |  | 
COc1cc(CCc2nnc3n2N=C(c2ccc(F)cc2)CS3)cc(OC)c1OC | 23% | 43.1% | 35.2% | 56.1% | 105.1 nmol | Non-toxic |  | 46.4% |  | 40.7% | 57.9% |  |  | 21.4% | 34.5% |  | 38.9%
